Laboratory results as given in ChEMBL document CHEMBL1124233, “Clofazimine analogues active against a clofazimine-resistant organism” (J Med Chem, 1988).

Key:
Type in all cases: functional, organism-based
[1] = tested on: Mycolicibacterium smegmatis; test: Concentration for complete inhibition of growth against rifampicin resistant Mycobacterium smegmatis 607 strain in vitro; Precipitation
Method in brief: (§1)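 M. smegmatis ATCC607-derived strains (one of three used, including a dapsone-sensitive one) were grown in modified Kirchner's medium with 0.5% Tween 80, inoculated with 10^5 viable cells. Drugs were added in DMSO (2% final). Roller tubes were incubated at 37 °C for 72 h. Growth was read as spectrophotometric transmission.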

[2] = tested on: Mycolicibacterium smegmatis; test: Concentration for 100% inhibition of growth of dapsone sensitive Mycobacterium smegmatis 607 strain in vitro; method in brief: as §1
[3] = tested on: Mycolicibacterium smegmatis; test: Concentration for complete inhibition of growth against clofazimine resistant Mycobacterium smegmatis 607 strain in vitro; Precipitation
Method in brief: (§2)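 Strain: 20× step-up clofazimine-resistant mutant of M. smegmatis ATCC607. 10^5 viable cells inoculated into modified Kirchner's medium with 0.5% Tween 80. Drugs were added in DMSO (2% final in all tubes). Roller tubes were incubated at 37 °C for 72 h. Growth was read as optical transmission in a spectrophotometer.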

[4] = tested on: Mycolicibacterium smegmatis; test: 100% inhibition of growth of clofazimine resistant Mycobacterium smegmatis 607 strain in vitro; method in brief: as §2
[5] = tested on: Mycolicibacterium smegmatis; test: 100% inhibition of growth of rifampicin resistant Mycobacterium smegmatis 607 strain in vitro; method in brief: as §1

Row | SMILES | Concentration [1] | Concentration [2] | Concentration [3] | Concentration [4] | Concentration [5]
1 | CCOc1ccc(Nc2cc3nc4ccccc4n(-c4ccc(OCC)cc4)c-3cc2=N)cc1 | 50 µg/mL | 6 µg/mL | 100 µg/mL | – | –
2 | CC1CCC(/N=c2\cc3n(-c4ccccc4)c4ccccc4nc-3cc2Nc2ccccc2)CC1 (stereo not drawn) | – | 6 µg/mL | – | 100 µg/mL | 8 µg/mL
3 | CC1CCC(/N=c2\cc3n(-c4ccc(Cl)cc4)c4ccccc4nc-3cc2Nc2ccc(Cl)cc2)CC1 (stereo not drawn) | – | 7.5 µg/mL | – | 25 µg/mL | 7.5 µg/mL
4 | Cc1ccc(Nc2cc3nc4ccccc4n(-c4ccc(C)cc4)c-3c/c2=N\CC(C)C)cc1 | – | 2 µg/mL | – | 100 µg/mL | 3 µg/mL
5 | CCCC/N=c1\cc2n(-c3ccc(Cl)cc3)c3ccccc3nc-2cc1Nc1ccc(Cl)cc1 | – | 3 µg/mL | – | 100 µg/mL | 3 µg/mL
6 | c1ccc(Nc2cc3nc4ccccc4n(-c4ccccc4)c-3c/c2=N\CCCN2CCOCC2)cc1 | – | 1 µg/mL | – | 6 µg/mL | 0.8 µg/mL
